The source of these data is paper PMC3947748 (Journal of biomolecular screening, 2010).

Like-named read-outs stand apart in the source and are kept apart here. A value given as a limit tells only on which side of the number the result lay.

Experiment [1] concerns the target T1, Nek2 (Homo sapiens, UniProt P51955).
T1 sequence (P51955 1-445): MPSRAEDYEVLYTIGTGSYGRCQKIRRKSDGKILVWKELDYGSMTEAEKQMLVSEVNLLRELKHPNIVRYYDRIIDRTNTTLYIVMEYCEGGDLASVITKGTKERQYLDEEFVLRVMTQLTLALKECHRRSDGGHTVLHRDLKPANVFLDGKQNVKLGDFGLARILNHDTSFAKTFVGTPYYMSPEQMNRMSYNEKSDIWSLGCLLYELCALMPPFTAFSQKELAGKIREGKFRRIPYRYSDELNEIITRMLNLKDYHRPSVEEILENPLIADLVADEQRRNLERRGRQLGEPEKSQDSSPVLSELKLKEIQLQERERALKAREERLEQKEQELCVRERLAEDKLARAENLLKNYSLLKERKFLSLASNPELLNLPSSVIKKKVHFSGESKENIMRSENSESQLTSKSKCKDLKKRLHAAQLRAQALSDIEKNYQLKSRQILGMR
Description: Filter assay of Nek2 kinase activity. It counts as biochemical.

The target in experiment [2] is T1, Nek2. Description: FlashPlate radiometric proximity assay of Nek2 kinase activity. Format: biochemical.
For another experiment, the system named is U2OS:GFP-Nek2A cells. Put plainly: Manual immunofluorescence assay of Nek2A-induced centrosome splitting. It counts as cell-based, human. Conditions: doxycycline-induced cells; 0.5, 5 and 50 μM; 24 hours; γ-tubulin stain. In outline: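 Tetracycline-inducible stable U2OS:GFP-Nek2A cells were induced with doxycycline together with test compound (0.5, 5, 50 μM) or DMSO (2%) for 24 h. Cells were fixed and stained for γ-tubulin and DNA for indirect immunofluorescence. The percentage of interphase cells with centrosomes more than 2 μm apart was scored. Three repeat experiments, standard deviations; Student's t-test versus DMSO.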

Another experiment has as its target Cdk1/Cyclin B (Homo sapiens, UniProt P06493). Put plainly: Kinase specificity assay. Format: biochemical.
The target of the next experiment is Nek7 (Homo sapiens, UniProt Q8TDX7). Description: Kinase specificity assay. Format: biochemical.
The next experiment concerns the target T2, Aurora A (Homo sapiens, UniProt O14965).
T2 sequence (O14965 1-403): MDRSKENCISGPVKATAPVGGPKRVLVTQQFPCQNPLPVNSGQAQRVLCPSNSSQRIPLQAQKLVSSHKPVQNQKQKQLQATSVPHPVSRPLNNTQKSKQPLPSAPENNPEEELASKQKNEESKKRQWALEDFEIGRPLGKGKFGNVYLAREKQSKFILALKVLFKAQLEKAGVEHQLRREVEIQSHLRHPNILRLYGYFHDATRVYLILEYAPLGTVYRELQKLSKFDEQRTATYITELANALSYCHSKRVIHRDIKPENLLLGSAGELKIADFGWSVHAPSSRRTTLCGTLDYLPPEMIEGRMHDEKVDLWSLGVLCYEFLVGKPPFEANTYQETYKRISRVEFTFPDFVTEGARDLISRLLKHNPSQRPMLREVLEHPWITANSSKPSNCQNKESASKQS
Put plainly: Kinase specificity assay. It counts as biochemical.

The test system of the next experiment is HeLa cells. Description: Growth inhibition assay. Format: cell-based. Conditions: Homo sapiens, 72 h, read-out: Growth inhibition GI50, HeLa. In outline:
(§1)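 Cells cultured as previously described, seeded at […], then given test compound in DMSO over a concentration range, or DMSO alone (1-2% final), after 24 h. Incubation 72 h.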

For another experiment, the system named is U2OS cells. Put plainly: Growth inhibition assay. It counts as cell-based. Conditions: Homo sapiens, 72 h, read-out: Growth inhibition GI50, U2OS. In a few lines: as §1
The next experiment addresses Nek6 (Homo sapiens, UniProt Q9HC98). Put plainly: Kinase specificity assay. It counts as biochemical.

Sequence of Nek6 (Q9HC98 whole entry, species assumed): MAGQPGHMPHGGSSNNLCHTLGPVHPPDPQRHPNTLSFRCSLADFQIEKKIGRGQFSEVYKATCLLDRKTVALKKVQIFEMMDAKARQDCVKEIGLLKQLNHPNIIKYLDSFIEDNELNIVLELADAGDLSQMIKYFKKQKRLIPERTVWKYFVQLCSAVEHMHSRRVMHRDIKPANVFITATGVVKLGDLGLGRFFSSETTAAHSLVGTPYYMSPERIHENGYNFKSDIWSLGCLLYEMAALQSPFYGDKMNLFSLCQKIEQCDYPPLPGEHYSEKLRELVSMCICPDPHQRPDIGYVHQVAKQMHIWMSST
Sequence of Nek7 (Q8TDX7 whole entry, species assumed): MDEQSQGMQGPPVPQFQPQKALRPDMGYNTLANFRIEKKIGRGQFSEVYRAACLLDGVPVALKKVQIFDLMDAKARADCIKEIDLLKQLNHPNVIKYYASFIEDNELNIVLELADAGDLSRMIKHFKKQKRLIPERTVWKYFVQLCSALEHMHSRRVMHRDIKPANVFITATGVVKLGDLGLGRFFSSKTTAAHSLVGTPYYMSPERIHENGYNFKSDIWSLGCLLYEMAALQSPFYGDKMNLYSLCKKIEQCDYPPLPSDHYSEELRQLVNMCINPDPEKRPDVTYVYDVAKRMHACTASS
Sequence of Cdk1/Cyclin B (P14635 whole entry): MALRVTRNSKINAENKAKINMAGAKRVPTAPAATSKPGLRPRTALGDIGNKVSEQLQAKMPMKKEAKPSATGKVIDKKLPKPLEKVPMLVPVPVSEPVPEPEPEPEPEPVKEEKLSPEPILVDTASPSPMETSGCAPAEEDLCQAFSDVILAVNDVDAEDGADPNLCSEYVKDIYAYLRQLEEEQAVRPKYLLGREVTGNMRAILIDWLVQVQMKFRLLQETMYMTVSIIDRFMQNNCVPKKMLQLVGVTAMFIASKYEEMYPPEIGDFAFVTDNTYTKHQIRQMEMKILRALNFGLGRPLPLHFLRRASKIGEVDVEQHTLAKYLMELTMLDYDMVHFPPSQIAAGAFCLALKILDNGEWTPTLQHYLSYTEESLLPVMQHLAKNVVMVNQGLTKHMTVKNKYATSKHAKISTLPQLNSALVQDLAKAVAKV
Sequence of Cdk1/Cyclin B (P06493 whole entry): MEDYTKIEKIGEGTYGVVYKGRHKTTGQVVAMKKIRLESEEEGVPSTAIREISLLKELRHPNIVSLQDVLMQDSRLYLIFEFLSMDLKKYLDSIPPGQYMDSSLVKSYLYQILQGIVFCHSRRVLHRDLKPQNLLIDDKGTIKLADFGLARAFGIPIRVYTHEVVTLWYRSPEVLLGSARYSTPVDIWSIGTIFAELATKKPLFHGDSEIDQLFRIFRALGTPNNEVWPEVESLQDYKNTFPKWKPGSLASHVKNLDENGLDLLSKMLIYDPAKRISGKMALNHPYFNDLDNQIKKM

In the case of `O=c1cc(N2CCOCC2)oc2c(-c3ccccc3)cccc12` [LY294002], the “Nek2 inhibition, filter assay (result in words)” value on Nek2 [1] was “inactive”. Besides, the “Nek2 inhibition, FlashPlate (result in words)” value at Nek2 [2] was “inactive”.
Turning to `Oc1ccc(Nc2nc(OCC3CCCCC3)c3[nH]cnc3n2)cc1` [NU6120, 6-cyclohexylmethoxy-2-(4′-hydroxyanilino)purine], the “Effect on Nek2A-induced centrosome splitting (manual scoring, split >2 μm)” value with U2OS:GFP-Nek2A cells is “had no effect on splitting”.
What is called IC50 is the concentration that inhibits the measured activity by half. A low value points to higher potency. What is called GI50 is the concentration at which growth is held to half of that of the control. Turning to `COC[C@H]1OC(=O)c2coc3c2[C@@]1(C)C1=C(C3=O)[C@@H]2CCC(=O)[C@@]2(C)C[C@H]1OC(C)=O` [Wortmannin], the IC50 at Cdk1/Cyclin B, on Nek7, against Aurora A and against Nek6 was over 400 µM throughout. For the same compound, the GI50 is 15 µM in the experiment with HeLa cells and 23.7 µM in the experiment with U2OS cells.
A word on the inhibition: it is the drop in the measured response relative to a control, in per cent. In the case of `CN[C@@H]1C[C@H]2O[C@@](C)([C@@H]1OC)n1c3ccccc3c3c4c(c5c6ccccc6n2c5c31)C(=O)NC4` [Staurosporine, staurosporine], on Nek2 [2] (data not shown), the “Hill slope of Nek2 inhibition” value was about 1.0. Moreover, the inhibition at 25 µM turned out to be 59 ± 18% at Nek2 [2] (read-out: Inhibition of Nek2 activity at 25 μM, entire screen) and 61.2 ± 2.4% at Nek2 [2] (read-out: Inhibition of Nek2 activity at 25 μM, typical batch).
